Active and inactive are the calls of the source. The calls are words filed in the database; no cut-off is given here.
Legend:
[1] = system: Punta Toro virus; assay: Antiviral activity against Punta Toro virus Adames infected Syrian golden hamster assessed as mean day of death at 30 mg/kg, po twice daily for 6 days administered 4 hrs before viral challenge; assay type: functional
Procedure, shortened: (§1)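 Hamsters (groups of 15, placebo 25-30) were challenged subcutaneously with 50 PFU and dosed twice daily by oral gavage in 0.4% CMC vehicle.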

[2] = system: Punta Toro virus; assay: Antiviral activity against Punta Toro virus Adames infected Syrian golden hamster assessed as animals with detectable virus level in liver at 30 mg/kg, […] measured on day 4 of viral infection; assay type: functional; conditions: route oral
[3] = system: Punta Toro virus; assay: Antiviral activity against 5000 PFU Punta Toro virus Adames infected C57BL/6 mouse assessed as mean day of death at 10 mg/kg, po twice daily for 5 days administered 24 hrs post viral challenge; assay type: functional
Procedure, shortened: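 PTV was inoculated subcutaneously into mice in groups of 15 (25–30 placebo). Dosing was by oral gavage twice daily for 5–7 days, with T-705 suspended in 0.4% CMC and ribavirin in saline. Remaining animals were observed 21–28 days for survival and day of death. Test doses had first been checked for tolerance in uninfected animals.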

[4] = system: Punta Toro virus; assay: Antiviral activity against 5000 PFU Punta Toro virus Adames infected C57BL/6 mouse assessed as animals with detectable virus level in liver at 30 mg/kg, po twice daily administered 24 hrs post viral challenge measured on day 3 of viral infection; assay type: functional
Procedure, shortened: (§2)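 Mice were infected subcutaneously with PTV and dosed by oral gavage twice daily; 5 per group (10 placebo) were killed on day 3 or 4. Liver homogenate or serum was serially diluted onto triplicate LLC-MK2 monolayers, and CPE was read 6–8 days later. 50% endpoints gave log10 CCID50 per 0.1 g liver or 0.1 ml serum. Detection range was 2.8–9.5; undetectable samples were assigned <2.8.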

[5] = system: Punta Toro virus; assay: Antiviral activity against 5000 PFU Punta Toro virus Adames infected C57BL/6 mouse assessed as animals with detectable virus level in liver at 10 mg/kg, po twice daily administered 24 hrs post viral challenge measured on day 3 of viral infection; assay type: functional; procedure, shortened: as §2
[6] = system: Punta Toro virus; assay: Antiviral activity against 5000 PFU Punta Toro virus Adames infected C57BL/6 mouse assessed as mean viral titer per 0.1 mL of serum at 10 mg/kg, po twice daily administered 24 hrs post viral challenge measured on day 3 of viral infection; assay type: functional; procedure, shortened: as §2
[7] = system: Punta Toro virus; assay: Antiviral activity against 50 PFU Punta Toro virus Adames infected C57BL/6 mouse assessed as mean viral titer per 0.1 g of liver at 30 mg/kg, po twice daily administered 24 hrs post viral challenge measured on day 3 of viral infection; assay type: functional
Procedure, shortened: (§3)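 Mice were infected subcutaneously with PTV and dosed by oral gavage twice daily with drug in 0.4% CMC. Five per group (10 placebo) were sacrificed on day 3 or 4. Serially diluted liver homogenate or serum went into triplicate LLC-MK2 wells, and CPE 50% endpoints were read at 6–8 days. The range was 2.8–9.5 log10 CCID50/0.1 g or 0.1 ml, with undetectable samples set to 2.8 and saturated samples to 9.5.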

[8] = system: Punta Toro virus; assay: Antiviral activity against 50 PFU Punta Toro virus Adames infected C57BL/6 mouse assessed as mean viral titer per 0.1 mL of serum at 10 mg/kg, po twice daily administered 24 hrs post viral challenge measured on day 3 of viral infection; assay type: functional; procedure, shortened: as §3
[9] = system: Punta Toro virus; assay: Antiviral activity against Punta Toro virus Adames infected Syrian golden hamster assessed as survival at 30 mg/kg, po twice daily for 6 days administered 4 hrs before viral challenge; assay type: functional; procedure, shortened: as §1
[10] = system: La Crosse virus; assay: Antiviral activity against La Crosse virus assessed as inhibition of virus-induced visual cytopathic effect after 3 to 5 days; assay type: functional, organism-based
Procedure, shortened: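 Virus diluted in 2% FBS medium was added with half-log drug dilutions at infection. Plates were incubated at 37°C, 5% CO2, until maximal CPE in infected controls, then scored visually 3–5 days post-infection. EC50 was derived by regression analysis.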

[11] = system: Rift Valley fever virus; assay: Antiviral activity against Rift Valley fever virus MP-12 assessed as inhibition of virus-induced visual cytopathic effect after 3 to 5 days; assay type: functional, organism-based
Procedure, shortened: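 Virus in medium with 2% FBS was used at the CCID50 that gave maximal CPE. Half-log drug dilutions (DMSO stock, ≤1% DMSO at the top concentration) were added at infection. EC50 was derived by regression analysis.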

[12] = system: Punta Toro virus; assay: Antiviral activity against 500 PFU Punta Toro virus Adames infected C57BL/6 mouse assessed as animals with detectable virus level in liver at 10 mg/kg, po twice daily administered 24 hrs post viral challenge measured on day 3 of viral infection; assay type: functional
Procedure, shortened: (§4)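 T-705 was suspended in 0.4% carboxymethylcellulose and given by oral gavage twice daily. Mice were infected subcutaneously with PTV. Five mice per group (10 placebo) were sacrificed on day 3 or 4. Liver homogenate or serum was serially diluted onto triplicate LLC-MK2 monolayers, and CPE was read at 6–8 days. The detection limit was 2.8 log10 CCID50 per 0.1 g liver or 0.1 ml serum.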

[13] = system: Punta Toro virus; assay: Antiviral activity against 500 PFU Punta Toro virus Adames infected C57BL/6 mouse assessed as animals with detectable virus level in serum at 30 mg/kg, po twice daily administered 24 hrs post viral challenge measured on day 3 of viral infection; assay type: functional; procedure, shortened: as §4
[14] = system: Punta Toro virus; assay: Antiviral activity against Punta Toro virus Adames infected Syrian golden hamster assessed as mean viral titer per 0.1 mL of serum at 30 mg/kg, po twice daily administered 4 hrs before viral challenge measured on day 4 of viral infection; assay type: functional
Procedure, shortened: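 Hamsters received twice-daily oral gavage doses (0.4% CMC) after subcutaneous challenge with 50 PFU. Five per group were killed on day 3 or 4. Liver homogenate or serum was serially diluted onto triplicate LLC-MK2 wells, CPE was read at 6-8 days, and the 50% endpoint was taken. Range was 2.8-9.5 log10 CCID50/0.1 g or 0.1 ml, with undetectable assigned <2.8.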

[15] = system: Punta Toro virus; assay: Antiviral activity against Punta Toro virus Adames infected Syrian golden hamster assessed as inhibition of liver damage at 30 mg/kg, po twice daily administered 4 hrs before viral challenge measured on day 4 of viral infection; assay type: functional, organism-based; design: dose 30 mg/kg
Procedure, shortened: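 Hamsters were challenged subcutaneously with 50 PFU and dosed twice daily by oral gavage in 0.4% CMC. Five per group were sacrificed on day 3 or 4. Livers were scored 0-4 for icterus, and serum ALT was measured by kinetic assay against three sham-infected baseline animals.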

[16] = system: Junin virus; assay: Antiviral activity against Junin virus Candid-1 in Vero cells assessed as inhibition of virus-induced visual cytopathic effect after 7 to 8 days; assay type: functional, organism-based; conditions: Mammarenavirus juninense, Candid-1, Vero
[17] = system: Pichinde virus; assay: Antiviral activity against Pichinde virus An 4763 infected Syrian golden hamster assessed as mean day of death at 40 mg/kg, po twice daily for 7 days administered 4 hrs before viral-challenge; assay type: functional
Procedure, shortened: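 Groups of 15 hamsters (placebo 25-30) were challenged intraperitoneally (bilateral, 65 PFU) and dosed twice daily by oral gavage in 0.4% CMC for 5 to 7 days.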

[18] = system: Pichinde virus; assay: Antiviral activity against Pichinde virus An 4763 infected Syrian golden hamster assessed as animals with detectable virus level in liver at 40 mg/kg, po twice daily for 7 days administered 4 hrs before viral-challenge measured on day 7 of viral infection; assay type: functional
[19] = system: Pichinde virus; assay: Antiviral activity against Pichinde virus An 4763 infected Syrian golden hamster assessed as mean viral titer per 0.1 mL of serum at 40 mg/kg, po twice daily for 7 days administered 4 hrs before viral-challenge measured on day 7 of viral infection; assay type: functional
[20] = system: Punta Toro virus; assay: Antiviral activity against 5000 PFU Punta Toro virus Adames infected C57BL/6 mouse assessed as animals with detectable virus level in serum at 30 mg/kg, po twice daily administered 24 hrs post viral challenge measured on day 3 of viral infection; assay type: functional; procedure, shortened: as §2

| SMILES | Activity [1] [days] | Activity [2] [%] | Activity [3] [days] | Activity [4] [%] | Activity [5] [%] | log10CCID50 [6] | log10CCID50 [7] | log10CCID50 [8] | EC50 [10] [µM] | EC50 [11] [µM] | Activity [12] [%] | Activity [13] [%] | log10CCID50 [14] | Activity [15] | EC50 [16] [µM] | Activity [17] [days] | Activity [18] [%] | log10CCID50 [19] | Activity [20] [%] | also measured |
| --- | --- | --- | --- | --- | --- | --- | --- | --- | --- | --- | --- | --- | --- | --- | --- | --- | --- | --- | --- | --- |
| NC(=O)c1ncn([C@@H]2O[C@H](CO)[C@@H](O)[C@H]2O)n1 [RIBAVIRIN] | 13.3 | 0 | 4 | 20 | 0 | 5.9 | <2.8 | <4.9 | 70 | 53 | 20 | 80 | <2.8 | Active | 11 | 11 | 20 | <3 | 60 | Activity [9]: 70% |
| NC(=O)c1nc(F)cnc1O [FAVIPIRAVIR] | 6 | 40 | 4.4 | 20 | 20 | <5.2 | <2.8 | 6.9 | 32 | 32 | 0 | 80 | <4.5 | Active | 5 | 11 | 20 | <3 | 80 | survival at 30 mg/kg ([9]; Punta Toro virus, Adames): 90% |
